Test results published in ChEMBL document CHEMBL4813935, “Cyclotides from Brazilian Palicourea sessilis and Their Effects on Human Lymphocytes” (J Nat Prod, 2021).
Positions of bridges follow the written chain, without caps; N, C: chain ends. Residues, ends and D or L forms follow the SMILES beside them.

Tests used:
[1] = Cytotoxicity against human HT-29 cells assessed as reduction in cell viability measured after 48 hrs by MTT assay; assay type: cell-based
In short: (§1)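 Cells seeded at 5.0 × 10^3 per well; medium was refreshed the day after plating, then peptides were added at final 0.78–100 μM, with 0.1% (v/v) Triton X-100 as positive control. Incubation was 48 h, then MTT (5 mg/mL in PBS) for 3 h. Formazan was dissolved in DMSO and read at 600 nm. Triplicate experiments; CC50 from log(inhibitor) vs normalized response (variable slope) fit.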

[2] = Hemolytic activity against human RBC assessed as concentration required to cause 50% hemolysis measured after 1 hr; assay type: cell-based, Erythrocyte; conditions: red blood cells (erythrocytes), read-out: CC50
In short: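 Donor human red blood cells were washed in PBS and diluted to 0.25% (v/v). Peptides were serially diluted from water to eight concentrations, 0.187–24 μM. Incubation was 1 h at 37 °C; PBS served as negative control and 1% Triton-X as positive control. Supernatant absorbance was read at 415 nm. CC50 (50% lysis) from log(agonist) vs response (variable slope) fit; n = 3.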

[3] = Cytotoxicity against HUVEC assessed as reduction in cell viability measured after 48 hrs by MTT assay; assay type: cell-based; conditions: human; in short: as §1
[4] = Inhibition of anti-human CD3/CD28/mAbs-stimulated human T-lymphocutes proliferation after 72 hrs by CFSE staining based flow cytometric analysis; assay type: functional, tissue-based; conditions: T-cell
In short: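 PBMC from healthy donor venous blood, density-gradient isolated; 5 × 10^6 cells/mL labelled with CFSE (1:1000 of 5 mM stock), 10 min at 37 °C, washed. Stimulated with anti-CD3 (OKT3) and anti-CD28 (28.6), each 100 ng/mL, with peptide at 1–30 μM for 72 h at 37 °C, 5% CO2. Division read by flow cytometry, normalised to stimulated untreated cells (100%); four independent experiments.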

T-cell line = assay: Immunosuppressive activity in anti-CD3/anti-CD28-stimulated human T-lymphocytes assessed as inhibition of cell proliferation after 72 hrs by CFSE staining based flow cytometric analysis; assay type: functional
In short: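 Donor PBMC were isolated on a density gradient and CFSE-stained for 10 min at 37 °C. Cells were stimulated with anti-CD3 (OKT3) and anti-CD28 mAbs, 100 ng/mL each, and exposed to peptides at 1–30 μM for 72 h at 37 °C, 5% CO2. Division was read by flow cytometry and normalized to stimulated untreated cells (100%). Four independent experiments, mean ± SD.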

SMILES | CC50 at 48 h [1] [µM] | HC50 at 1 h [2] [µM] | CC50 at 48 h [3] [µM] | IC50 [4] [µM] | IC50 (T-cell line) [µM]
CC(C)C[C@@H]1NC(=O)CNC(=O)[C@H](CC(N)=O)NC(=O)[C@H](CCCNC(=N)N)NC(=O)[C@H]([C@@H](C)O)NC(=O)[C@@H]2CSSC[C@@H]3NC(=O)[C@H]([C@@H](C)O)NC(=O)CNC(=O)CNC(=O)[C@H](C(C)C)NC(=O)[C@@H]4CSSC[C@H](NC(=O)[C@H](CO)NC(=O)[C@H](CSSC[C@H](NC(=O)[C@H](C(C)C)NC(=O)[C@@H]5CCCN5C1=O)C(=O)NCC(=O)N[C@@H](CCC(=O)O)C(=O)N[C@@H]([C@@H](C)O)C(=O)N4)NC(=O)CNC(=O)[C@@H]1CCCN1C(=O)[C@H]([C@@H](C)O)NC(=O)[C@H](CC(N)=O)NC3=O)C(=O)N[C@@H](CO)C(=O)N[C@@H](Cc1c[nH]c3ccccc13)C(=O)N1CCC[C@H]1C(=O)N[C@@H](C(C)C)C(=O)N2 | 7.3 | 49.6 | > 10 | – | –
CC(C)C[C@@H]1NC(=O)CNC(=O)[C@H](CC(N)=O)NC(=O)[C@H](CCCNC(=N)N)NC(=O)[C@H]([C@@H](C)O)NC(=O)[C@@H]2CSSC[C@@H]3NC(=O)[C@H]([C@@H](C)O)NC(=O)CNC(=O)CNC(=O)[C@H](C(C)C)NC(=O)[C@@H]4CSSC[C@H](NC(=O)[C@H]([C@@H](C)O)NC(=O)[C@H](CSSC[C@H](NC(=O)[C@H](C(C)C)NC(=O)[C@@H]5CCCN5C1=O)C(=O)NCC(=O)N[C@@H](CCC(=O)O)C(=O)N[C@@H]([C@@H](C)O)C(=O)N4)NC(=O)CNC(=O)[C@@H]1CCCN1C(=O)[C@H]([C@@H](C)O)NC(=O)[C@H](CC(N)=O)NC3=O)C(=O)N[C@@H](CO)C(=O)N[C@@H](Cc1c[nH]c3ccccc13)C(=O)N1CCC[C@H]1C(=O)N[C@@H](C(C)C)C(=O)N2 | > 10 | – | 5.1 | 1.9 | –
CC[C@H](C)[C@@H]1NC(=O)[C@@H]2CCCN2C(=O)[C@H](Cc2c[nH]c3ccccc23)NC(=O)[C@H](CO)NC(=O)[C@@H]2CSSC[C@@H]3NC(=O)[C@H]([C@@H](C)O)NC(=O)[C@H](CCC(=O)O)NC(=O)CNC(=O)[C@@H]4CSSC[C@H](NC(=O)CNC(=O)[C@@H]5CCCN5C(=O)[C@H]([C@@H](C)O)NC(=O)[C@H](CC(N)=O)NC(=O)[C@H](CSSC[C@H](NC1=O)C(=O)N[C@@H]([C@@H](C)O)C(=O)N[C@@H](CCCNC(=N)N)C(=O)N[C@@H](CC(N)=O)C(=O)NCC(=O)N[C@@H](CC(C)C)C(=O)N1CCC[C@H]1C(=O)N[C@@H]([C@@H](C)O)C(=O)N4)NC(=O)[C@H]([C@@H](C)O)NC(=O)CNC(=O)CNC(=O)[C@H](C(C)C)NC3=O)C(=O)N[C@@H](C(C)C)C(=O)N2 (cyclo(CGETCVGGTCNTPGCVCSWPICTRNGLPT); disulfide 1-15, 5-17, 10-22) | 8.4 | 62.8 | > 10 | – | 7.1
CC[C@H](C)[C@@H]1NC(=O)[C@@H]2CCCN2C(=O)[C@H](Cc2c[nH]c3ccccc23)NC(=O)[C@H](C)NC(=O)[C@@H]2CSSC[C@@H]3NC(=O)[C@H]([C@@H](C)O)NC(=O)[C@H](CCC(=O)O)NC(=O)CNC(=O)[C@@H]4CSSC[C@H](NC(=O)CNC(=O)[C@@H]5CCCN5C(=O)[C@H]([C@@H](C)O)NC(=O)[C@H](CC(N)=O)NC(=O)[C@H](CSSC[C@H](NC1=O)C(=O)N[C@@H]([C@@H](C)O)C(=O)N[C@@H](CCCNC(=N)N)C(=O)N[C@@H](CC(N)=O)C(=O)NCC(=O)N[C@@H](CC(C)C)C(=O)N1CCC[C@H]1C(=O)N[C@@H](C(C)C)C(=O)N4)NC(=O)[C@H]([C@@H](C)O)NC(=O)CNC(=O)CNC(=O)[C@H](C(C)C)NC3=O)C(=O)N[C@@H](C(C)C)C(=O)N2 | 6.1 | 33.5 | 5.3 | – | 1.6
CC(C)C[C@@H]1NC(=O)CNC(=O)[C@H](CC(N)=O)NC(=O)[C@H](CCCNC(=N)N)NC(=O)[C@H]([C@@H](C)O)NC(=O)[C@@H]2CSSC[C@@H]3NC(=O)[C@H]([C@@H](C)O)NC(=O)CNC(=O)CNC(=O)[C@H](C(C)C)NC(=O)[C@@H]4CSSC[C@H](NC(=O)[C@H](C(C)C)NC(=O)[C@H](CSSC[C@H](NC(=O)[C@H](C(C)C)NC(=O)[C@@H]5CCCN5C1=O)C(=O)NCC(=O)N[C@@H](CCC(=O)O)C(=O)N[C@@H]([C@@H](C)O)C(=O)N4)NC(=O)CNC(=O)[C@@H]1CCCN1C(=O)[C@H]([C@@H](C)O)NC(=O)[C@H](CC(N)=O)NC3=O)C(=O)N[C@@H](CO)C(=O)N[C@@H](Cc1c[nH]c3ccccc13)C(=O)N1CCC[C@H]1C(=O)N[C@@H](C(C)C)C(=O)N2 | 5.5 | 39.5 | 5.2 | – | 4.5
CC[C@H](C)[C@@H]1NC(=O)[C@@H]2CCCN2C(=O)[C@H](Cc2c[nH]c3ccccc23)NC(=O)[C@H](CO)NC(=O)[C@@H]2CSSC[C@@H]3NC(=O)[C@H]([C@@H](C)O)NC(=O)[C@H](CCC(=O)O)NC(=O)CNC(=O)[C@@H]4CSSC[C@H](NC(=O)CNC(=O)[C@@H]5CCCN5C(=O)[C@H]([C@@H](C)O)NC(=O)[C@H](CC(N)=O)NC(=O)[C@H](CSSC[C@H](NC1=O)C(=O)N[C@@H]([C@@H](C)O)C(=O)N[C@@H](CCCNC(=N)N)C(=O)N[C@@H](CC(N)=O)C(=O)NCC(=O)N[C@@H](CC(C)C)C(=O)N1CCC[C@H]1C(=O)N[C@@H](C(C)C)C(=O)N4)NC(=O)[C@H]([C@@H](C)O)NC(=O)CNC(=O)CNC(=O)[C@H](C(C)C)NC3=O)C(=O)N[C@@H](C(C)C)C(=O)N2 | > 10 | 14.6 | 7.5 | – | 2.3
CC(C)C[C@@H]1NC(=O)CNC(=O)[C@H](CC(N)=O)NC(=O)[C@H](CCCNC(=N)N)NC(=O)[C@H](CCCCN)NC(=O)[C@@H]2CSSC[C@@H]3NC(=O)[C@H](CO)NC(=O)CNC(=O)[C@H]([C@@H](C)O)NC(=O)[C@H](C(C)C)NC(=O)[C@@H]4CSSC[C@H](NC(=O)[C@H](CO)NC(=O)[C@H](CSSC[C@H](NC(=O)[C@H](C(C)C)NC(=O)[C@@H]5CCCN5C1=O)C(=O)NCC(=O)N[C@@H](CCC(=O)O)C(=O)N[C@@H]([C@@H](C)O)C(=O)N4)NC(=O)CNC(=O)[C@@H]1CCCN1C(=O)[C@H]([C@@H](C)O)NC(=O)[C@H](Cc1ccc(O)cc1)NC3=O)C(=O)N[C@@H](CO)C(=O)N[C@@H](Cc1c[nH]c3ccccc13)C(=O)N1CCC[C@H]1C(=O)N[C@@H](C(C)C)C(=O)N2 | 5.6 | 51.7 | > 10 | – | –
